Measured values: ChEMBL document CHEMBL1159094, “New iodinated quinoline-2-carboxamides for SPECT imaging of the translocator protein” (Bioorg Med Chem Lett, 2010)

Tests used:
Translocator protein = Translocator protein (Rattus norvegicus, UniProt P16257); assay: Displacement of [3H]PK11195 from TSPO in Sprague-Dawley rat brain homogenates by liquid scintillation counting; format: tissue-based
[1] = Lipophilicity, log P by HPLC method; settings: octanol/water
[2] = Chemical stability in 0.01 mM phosphate buffered saline assessed as purity of parent compound after 1 hr by HPLC analysis; format: physicochemical; settings: read-out: Activity
In short: (§1)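 Test compound incubated in phosphate buffered saline at 37 °C. Parent compound decomposition followed over time by HPLC.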

[3] = Chemical stability in 0.01 mM phosphate buffered saline assessed as purity of parent compound after 2 hrs by HPLC analysis; format: physicochemical; settings: read-out: Activity; in short: as §1
[4] = Chemical stability in 0.01 mM phosphate buffered saline assessed as purity of parent compound after 4 hrs by HPLC analysis; format: physicochemical; settings: read-out: Activity; in short: as §1
[5] = Chemical stability in 0.01 mM phosphate buffered saline assessed as purity of parent compound after 6 hrs by HPLC analysis; format: physicochemical; settings: read-out: Activity; in short: as §1
[6] = Chemical stability in 0.01 mM phosphate buffered saline assessed as purity of parent compound after 24 hrs by HPLC analysis; format: physicochemical; settings: read-out: Activity; in short: as §1

Translocator protein, sequence (P16257 whole entry, looked up): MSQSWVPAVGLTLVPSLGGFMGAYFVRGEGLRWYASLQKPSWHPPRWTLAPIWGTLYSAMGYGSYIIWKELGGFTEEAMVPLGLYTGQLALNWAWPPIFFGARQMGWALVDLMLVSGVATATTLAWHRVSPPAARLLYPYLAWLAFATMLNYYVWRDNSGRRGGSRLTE

Structure (SMILES) | Ki (Translocator protein) [nM] | logP [1] | also measured
CN(Cc1cccc(I)c1)C(=O)c1cc(-c2ccc(F)cc2)c2ccccc2n1 | > 1000 | 5.16 | –
Cc1c(C(=O)N(C)Cc2ccc(I)cc2)nc2ccccc2c1-c1ccccc1 | > 1000 | 5.12 | –
CN(CCc1ccccc1)C(=O)c1nc2ccccc2c(-c2ccccc2)c1CI | 411 | 5.41 | –
CCN(CC)C(=O)c1nc2ccccc2c(-c2ccccc2)c1CI | – | – | remaining at 1 h [2]: 96%; remaining at 2 h [3]: 96%; remaining at 4 h [4]: 94%; remaining at 6 h [5]: 94%; remaining at 24 h [6]: 79%
CCC(C)N(C)C(=O)c1cc2ccccc2c(-c2ccccc2Cl)n1 (configuration not stated) [PK-11195] | – | 3.85 | –
